Assay results as given in ChEMBL document CHEMBL4371074, “Discovery of Selective Matriptase and Hepsin Serine Protease Inhibitors: Useful Chemical Tools for Cancer Cell Biology” (J Med Chem, 2019).
Active and inactive are the calls of the source. The rule behind the calls is not given here.

Columns and labels:
[1] = molecular target: T1, Suppressor of tumorigenicity 14 protein (Homo sapiens, UniProt Q9Y5Y6); test: Inhibition of recombinant human N-terminal His6-tagged matriptase catalytic domain expressed in Escherichia coli preincubated for 30 mins followed by Boc-QAR-AMC substrate addition and measured for 1 hr by fluorescence assay; settings: read-out: Ki(app)
T1 sequence (Q9Y5Y6 whole entry): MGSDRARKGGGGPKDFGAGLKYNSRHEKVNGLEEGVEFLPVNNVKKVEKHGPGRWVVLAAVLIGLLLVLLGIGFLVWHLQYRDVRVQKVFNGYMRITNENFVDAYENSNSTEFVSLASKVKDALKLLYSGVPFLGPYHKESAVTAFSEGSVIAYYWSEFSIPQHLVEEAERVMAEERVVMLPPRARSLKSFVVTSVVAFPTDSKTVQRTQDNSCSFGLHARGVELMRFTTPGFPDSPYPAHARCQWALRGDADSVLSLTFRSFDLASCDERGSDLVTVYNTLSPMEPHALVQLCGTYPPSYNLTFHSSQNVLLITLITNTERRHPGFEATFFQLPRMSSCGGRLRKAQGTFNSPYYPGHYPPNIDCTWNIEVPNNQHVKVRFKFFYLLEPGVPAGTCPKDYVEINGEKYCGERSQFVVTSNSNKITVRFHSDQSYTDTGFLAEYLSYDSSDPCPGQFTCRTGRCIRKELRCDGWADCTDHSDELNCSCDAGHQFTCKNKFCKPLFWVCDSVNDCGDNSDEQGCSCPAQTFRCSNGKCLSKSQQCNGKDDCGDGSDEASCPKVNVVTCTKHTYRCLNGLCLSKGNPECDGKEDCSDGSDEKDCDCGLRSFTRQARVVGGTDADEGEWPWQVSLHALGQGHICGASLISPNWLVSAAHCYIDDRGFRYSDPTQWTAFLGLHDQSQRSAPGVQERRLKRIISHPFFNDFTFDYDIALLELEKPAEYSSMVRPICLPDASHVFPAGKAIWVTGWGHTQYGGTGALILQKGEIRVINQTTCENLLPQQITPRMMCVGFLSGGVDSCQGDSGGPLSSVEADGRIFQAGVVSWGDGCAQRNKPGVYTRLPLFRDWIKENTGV
Outline: (§1)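 HGFA was at 7.5 nM with Boc-QLR-AMC (Km 37 µM). Matriptase was at 0.2 nM and hepsin at 0.3 nM, both with Boc-QAR-AMC (Km 93 and 156 µM). Hepsin was pre-activated for 24 h at 37°C. Eleven inhibitor concentrations (0-20 µM, 2% DMSO) were given 30 min RT before substrate at Km. Fluorescence was read at ex 380/em 460 nm. IC50 came from a four-parameter fit, mean of three experiments.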

Homo sapiens [2] = organism: Homo sapiens; test: Selectivity ratio of Ki(app) for recombinant human N-terminal His6-tagged matriptase catalytic domain expressed in Escherichia coli to Ki(app) for recombinant human C-terminal His10-tagged hepsin catalytic domain
Homo sapiens [3] = organism: Homo sapiens; test: Selectivity ratio of Ki(app) for recombinant human C-terminal His10-tagged hepsin catalytic domain to Ki(app) for recombinant human N-terminal His6-tagged matriptase catalytic domain expressed in Escherichia coli
[4] = molecular target: T2, Hepatocyte growth factor activator serine protease (Homo sapiens, UniProt Q04756); test: Inhibition of HGFA catalytic domain (unknown origin) preincubated for 30 mins followed by Boc-QLR-AMC substrate addition and measured for 1 hr by fluorescence assay; settings: read-out: Ki(app)
T2 sequence (Q04756 whole entry): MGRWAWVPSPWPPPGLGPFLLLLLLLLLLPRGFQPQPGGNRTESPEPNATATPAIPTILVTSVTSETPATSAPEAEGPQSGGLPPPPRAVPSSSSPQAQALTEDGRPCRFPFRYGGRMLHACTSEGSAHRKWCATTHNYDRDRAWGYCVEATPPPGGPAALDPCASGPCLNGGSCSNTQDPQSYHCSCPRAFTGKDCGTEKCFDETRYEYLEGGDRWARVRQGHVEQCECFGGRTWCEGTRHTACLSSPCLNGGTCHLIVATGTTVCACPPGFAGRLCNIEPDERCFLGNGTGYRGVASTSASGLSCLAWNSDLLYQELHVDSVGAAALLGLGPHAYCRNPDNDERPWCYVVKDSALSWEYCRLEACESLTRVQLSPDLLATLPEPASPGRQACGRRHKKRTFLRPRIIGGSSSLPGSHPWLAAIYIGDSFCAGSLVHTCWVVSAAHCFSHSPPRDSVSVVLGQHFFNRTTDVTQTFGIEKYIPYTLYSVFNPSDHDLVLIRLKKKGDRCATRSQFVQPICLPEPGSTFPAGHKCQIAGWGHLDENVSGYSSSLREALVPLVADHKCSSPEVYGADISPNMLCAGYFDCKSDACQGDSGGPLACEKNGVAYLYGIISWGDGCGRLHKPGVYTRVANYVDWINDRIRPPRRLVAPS

Serine protease hepsin [5] = molecular target: T3, Serine protease hepsin (Homo sapiens, UniProt P05981); test: Inhibition of recombinant human C-terminal His10-tagged hepsin catalytic domain preincubated for 30 mins followed by Boc-QAR-AMC substrate addition and measured for 1 hr by fluorescence assay; settings: read-out: Ki(app); outline: as §1
Serine protease hepsin [6] = molecular target: T3, Serine protease hepsin; test: Inhibition of hepsin (unknown origin) expressed in MCF10A cells preincubated for 30 mins followed by Boc-QRR-AMC substrate addition and measured for 1 hr by fluorescence assay
Serine protease hepsin [7] = molecular target: T3, Serine protease hepsin; test: Inhibition of hepsin (unknown origin) expressed in MCF10A cells assessed as reduction in desmosomal cadherin desmoglein 2 loss at 1 uM after 45 mins by Hoechst 33258 staining based immunofluorescence microscopic method; format: cell-based
Outline: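 MCF10A-Indu20-hepsin cells were grown as 2D monolayers on coverslips, with or without doxycycline induction, and pretreated with inhibitor at 1 µM. They were fixed and permeabilized in ice-cold methanol for 5 min and blocked in 0.1% BSA/PBS for 30 min. Staining used anti-desmoglein 2 and anti-hepsin, then Alexa secondaries for 45 min RT, with Hoechst nuclei. Confocal images were scored; cells with pericellular desmoglein 2 on at least two sides counted positive.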

N=C(N)NCCC[C@H](NC(=O)[C@H](Cc1c[nH]c2ccccc12)NC(=O)OCC1c2ccccc2-c2ccccc21)C(=O)c1nc2ccccc2s1 showed a Ki [1] of 0.294 µM, a Ratio Ki(app) (Homo sapiens [2]) of 1 and a Ratio Ki(app) (Homo sapiens [3]) of 1. The Ki [4] was 3.2 µM and the Ki (Serine protease hepsin [5]) was 0.302 µM.

For N=C(N)NCCC[C@H](NC(=O)[C@H](Cc1ccc(O)cc1)NC(=O)OCC1c2ccccc2-c2ccccc21)C(=O)c1nc2ccccc2s1, the Ki [1] was 0.025 µM, the Ratio Ki(app) (Homo sapiens [3]) was 10 and the Ki [4] was 2.96 µM. For the same molecule, the Ki (Serine protease hepsin [5]) was 0.256 µM.

In the case of N=C(N)NCCC[C@H](NC(=O)[C@H](Cc1cnc[nH]1)NC(=O)OCC1c2ccccc2-c2ccccc21)C(=O)c1nc2ccccc2s1, the Ki [1] is reported as 0.011 µM, the Ratio Ki(app) (Homo sapiens [3]) is reported as 21 and the Ki [4] is reported as 6.12 µM. It also gave a Ki (Serine protease hepsin [5]) of 0.226 µM.

N=C(N)NCCC[C@H](NC(=O)OCC1c2ccccc2-c2ccccc21)C(=O)N[C@@H](CCCNC(=N)N)C(=O)c1nc2ccccc2s1 gave a Ki [1] of 0.0039 µM, a Ratio Ki(app) (Homo sapiens [3]) of 26 and a Ki [4] of 8.63 µM. For the same molecule, the Ki (Serine protease hepsin [5]) was 0.102 µM.

Work on C[C@H](NC(=O)OCC1c2ccccc2-c2ccccc21)C(=O)N[C@@H](CCCNC(=N)N)C(=O)c1nc2ccccc2s1 yielded a Ki [1] of 0.00036 µM, a Ratio Ki(app) (Homo sapiens [3]) of 667 and a Ki [4] of 7.98 µM. For the same molecule, the Ki (Serine protease hepsin [5]) was 0.24 µM.

In the case of N=C(N)NCCC[C@H](NC(=O)[C@H](CCCCN)NC(=O)OCC1c2ccccc2-c2ccccc21)C(=O)c1nc2ccccc2s1, the Ki [1] is reported as 0.00022 µM, the Ratio Ki(app) (Homo sapiens [3]) is reported as 473 and the Ki [4] is reported as greater than 10 µM. For the same molecule, the Ki (Serine protease hepsin [5]) was 0.104 µM.

Molecule CC(C)C[C@H](NC(=O)OCC1c2ccccc2-c2ccccc21)C(=O)N[C@@H](CCCNC(=N)N)C(=O)c1nc2ccccc2s1 has a Ki [1] of 0.253 µM, a Ratio Ki(app) (Homo sapiens [2]) of 3.8 and a Ki [4] of 0.468 µM. For the same molecule, the Ki (Serine protease hepsin [5]) was 0.067 µM.

Molecule CC(=O)N[C@@H](CCCCN)C(=O)N[C@@H](CCC(N)=O)C(=O)N[C@@H](CC(C)C)C(=O)N[C@@H](CCCNC(=N)N)C(=O)c1nc2ccccc2s1 has a Ratio Ki(app) (Homo sapiens [2]) of 6.1.

With CSCC[C@H](NC(=O)OCC1c2ccccc2-c2ccccc21)C(=O)N[C@@H](CCCNC(=N)N)C(=O)c1nc2ccccc2s1 the Ki [1] was 0.0054 µM and the Ki (Serine protease hepsin [5]) was 0.227 µM.

In the case of N=C(N)NCCC[C@H](NC(=O)[C@H](CO)NC(=O)OCC1c2ccccc2-c2ccccc21)C(=O)c1nc2ccccc2s1, the Ki [1] is reported as 0.0049 µM, the Ratio Ki(app) (Homo sapiens [3]) is reported as 113 and the Ki [4] is reported as greater than 10 µM. For the same molecule, the Ki (Serine protease hepsin [5]) was 0.555 µM.

C[C@@H](O)[C@H](NC(=O)OCC1c2ccccc2-c2ccccc21)C(=O)N[C@@H](CCCNC(=N)N)C(=O)c1nc2ccccc2s1 was tested, and the Ki [1] was 0.271 µM, the Ratio Ki(app) (Homo sapiens [2]) was 1.5 and the Ki [4] was greater than 10 µM. For the same molecule, the Ki (Serine protease hepsin [5]) was 0.18 µM.

Molecule N=C(N)NCCC[C@H](NC(=O)[C@@H]1CCCN1C(=O)OCC1c2ccccc2-c2ccccc21)C(=O)c1nc2ccccc2s1 has a Ki [1] of 0.0005 µM, a Ratio Ki(app) (Homo sapiens [3]) of 782 and a Ki [4] greater than 10 µM. The Ki (Serine protease hepsin [5]) was 0.391 µM.

Work on CC[C@H](C)[C@H](NC(=O)OCC1c2ccccc2-c2ccccc21)C(=O)N[C@@H](CCCNC(=N)N)C(=O)c1nc2ccccc2s1 yielded a Ki [1] of 0.486 µM, a Ratio Ki(app) (Homo sapiens [2]) of 2.1 and a Ki [4] of 4.3 µM. The Ki (Serine protease hepsin [5]) was 0.228 µM.

Molecule N=C(N)NCCC[C@H](NC(=O)[C@H](CC(=O)O)NC(=O)OCC1c2ccccc2-c2ccccc21)C(=O)c1nc2ccccc2s1 has a Ki [1] of 0.294 µM, a Ratio Ki(app) (Homo sapiens [2]) of 3 and a Ki [4] greater than 10 µM. The Ki (Serine protease hepsin [5]) was 0.098 µM.

N=C(N)NCCC[C@H](NC(=O)CNC(=O)OCC1c2ccccc2-c2ccccc21)C(=O)c1nc2ccccc2s1 showed an IC50 (Serine protease hepsin [6]) greater than 10 µM, a Ratio Ki(app) (Homo sapiens [3]) of 6390 and a Ki [4] of 9.37 µM. The inhibition (Serine protease hepsin [7]) was “inactive”.

With N=C(N)NCCC[C@H](NC(=O)[C@H](Cc1ccccc1)NC(=O)OCC1c2ccccc2-c2ccccc21)C(=O)c1nc2ccccc2s1 the Ki [1] was 0.188 µM, the Ratio Ki(app) (Homo sapiens [3]) was 4 and the Ki (Serine protease hepsin [5]) was 0.764 µM.

N=C(N)NCCC[C@H](NC(=O)[C@H](CCC(N)=O)NC(=O)OCC1c2ccccc2-c2ccccc21)C(=O)c1nc2ccccc2s1 showed a Ki [1] of 0.00065 µM, a Ratio Ki(app) (Homo sapiens [3]) of 179 and a Ki [4] of 6.83 µM. For the same molecule, the Ki (Serine protease hepsin [5]) was 0.116 µM.

For N=C(N)NCCC[C@H](NC(=O)[C@H](CC(N)=O)NC(=O)OCC1c2ccccc2-c2ccccc21)C(=O)c1nc2ccccc2s1, the Ratio Ki(app) (Homo sapiens [2]) was 62, the IC50 (Serine protease hepsin [6]) was 0.092 µM and the Ki [4] was 4.77 µM. The inhibition (Serine protease hepsin [7]) was “Active”.

CC(C)[C@H](NC(=O)OCC1c2ccccc2-c2ccccc21)C(=O)N[C@@H](CCCNC(=N)N)C(=O)c1nc2ccccc2s1 gave a Ki [1] of 0.018 µM, a Ratio Ki(app) (Homo sapiens [3]) of 6.9 and a Ki [4] of 4.63 µM. For the same molecule, the Ki (Serine protease hepsin [5]) was 0.125 µM.

In the case of CC(=O)N[C@@H](CO)C(=O)N[C@@H](CCCCN)C(=O)N[C@@H](CC(C)C)C(=O)N[C@@H](CCCNC(=N)N)C(=O)c1nc2ccccc2s1, the Ki [1] is reported as 0.0031 µM and the Ratio Ki(app) (Homo sapiens [2]) is reported as 19.

For N=C(N)NCCC[C@H](NC(=O)[C@H](CCC(=O)O)NC(=O)OCC1c2ccccc2-c2ccccc21)C(=O)c1nc2ccccc2s1, the Ki [1] was 0.0072 µM, the Ratio Ki(app) (Homo sapiens [3]) was 52 and the Ki [4] was greater than 10 µM. The Ki (Serine protease hepsin [5]) was 0.372 µM.
